From ChEMBL document CHEMBL1687818, “Mechanistic studies of the inactivation of TEM-1 and P99 by NXL104, a novel non-beta-lactam beta-lactamase inhibitor” (Antimicrob Agents Chemother, 2010)

How the values were obtained:
[1] = Inhibition of beta-lactamase KPC-2 assessed as nitrocefin hydrolysis after 5 mins enzyme-compound preincubation
Outline: (§1)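 Enzyme and inhibitor were preincubated 5 min at 37°C. The inhibitor was tested at 11 concentrations from 1 nM to 100 µM. Final enzyme concentrations were TEM-1 0.25 nM, CTX-M-15 0.35 nM, KPC-2 3 nM and SHV-4 6 nM. Nitrocefin was at 100 µM. Initial rates were read at 485 nm over the first minute. Each value is the mean of at least two independent experiments.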

[2] = Inhibition of beta-lactamase SHV-4 assessed as nitrocefin hydrolysis after 5 mins enzyme-compound preincubation; outline: as §1
[3] = Inhibition of beta-lactamase TEM-1 after 5 seconds incubation with nitrocefin substrate by spectrophotometry
Outline: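 Direct competition with reporter substrate at 37°C: inhibitor concentrations were premixed with 100 µM nitrocefin, and the reaction was started with 0.25 nM purified TEM-1. Nitrocefin hydrolysis was followed spectrophotometrically at 485 nm. Initial velocity over the first 5 s was compared with the no-inhibitor control, and KI was derived by equation 2. Means of at least two independent experiments.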

[4] = Inhibition of beta-lactamase TEM- 1 assessed as nitrocefin hydrolysis after 5 mins enzyme-compound preincubation; outline: as §1
[5] = Inhibition of beta-lactamase CTX-M-15 assessed as nitrocefin hydrolysis after 5 mins enzyme-compound preincubation
Beta-lactamase [6] = target: T1, Beta-lactamase (Enterobacter cloacae, UniProt P05364); assay: Inhibition of Enterobacter cloacae beta-lactamase P99 assessed as nitrocefin hydrolysis after 5 mins enzyme-compound preincubation
Beta-lactamase [7] = target: T1, Beta-lactamase; assay: Inhibition of Enterobacter cloacae beta-lactamase P99 after 5 seconds incubation with nitrocefin substrate by spectrophotometry

T1 sequence (P05364 whole entry): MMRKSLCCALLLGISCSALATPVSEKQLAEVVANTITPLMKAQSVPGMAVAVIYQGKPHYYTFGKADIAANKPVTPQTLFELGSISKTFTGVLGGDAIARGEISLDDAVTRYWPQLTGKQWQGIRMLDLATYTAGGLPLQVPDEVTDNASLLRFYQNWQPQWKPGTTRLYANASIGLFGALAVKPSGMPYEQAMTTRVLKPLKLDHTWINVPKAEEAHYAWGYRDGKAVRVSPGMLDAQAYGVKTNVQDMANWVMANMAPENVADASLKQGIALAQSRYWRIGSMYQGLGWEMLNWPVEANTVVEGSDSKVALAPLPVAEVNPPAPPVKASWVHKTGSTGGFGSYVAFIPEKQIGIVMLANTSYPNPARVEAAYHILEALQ

SMILES	IC50 [1] [nM]	IC50 [2] [nM]	Ki [3] [nM]	IC50 [4] [nM]	IC50 [5] [nM]	IC50 (Beta-lactamase [6]) [nM]	Ki (Beta-lactamase [7]) [nM]
O=C(O)[C@H]1/C(=C/CO)O[C@@H]2CC(=O)N21 [CLAVULANIC ACID]	> 100000	4	800	58	–	–	–
NC(=O)[C@@H]1CC[C@@H]2CN1C(=O)N2OS(=O)(=O)O (relative stereo) [AVIBACTAM]	170	3	260	8	5	100	7700
CC1(C)[C@H](C(=O)O)N2C(=O)C[C@H]2S1(=O)=O [SULBACTAM]	57000	260	–	1560	230	–	–
C[C@]1(Cn2ccnn2)[C@H](C(=O)O)N2C(=O)C[C@H]2S1(=O)=O [TAZOBACTAM]	50000	55	30	32	6	–	–
